# Calls of active or inactive are those of the source. The calls are words filed in the database; no cut-off is given here.
# Key:
# [1] = target: Heat shock protein HSP 90-beta (Homo sapiens) (UniProt P08238); assay: Inhibition of HSP90-mediated antiapoptotic activity in human SKBR3 cells assessed as induction of cell growth arrest at 20 uM after 24 hrs by propidium iodide staining-based flow cytometry; conditions: SK-BR-3
# [2] = target: Heat shock protein HSP 90-beta (Homo sapiens) (UniProt P08238); assay: Inhibition of HSP90-mediated antiapoptotic activity in human NCI-N417 cells assessed as subG1 accumulation at 15 uM after 72 hrs by propidium iodide staining-based flow cytometry; type: cell-based; conditions: NCI-H417
# Procedure, shortened: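 Asynchronously growing cells were treated with compound, stained with propidium iodide and analysed by flow cytometry. The read-out was the percentage of cells with sub-G1 DNA content.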
# [3] = target: Heat shock protein HSP 90-beta (Homo sapiens) (UniProt P08238); assay: Inhibition of HSP90-mediated antiapoptotic activity in human NCI-H526 cells assessed as disruption of protein-Apaf-1 complex at 20 uM after 24 hrs by Western blot analysis; type: cell-based
# Procedure, shortened: (§1)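 NCI-H526 cells treated for 24 h with vehicle or inhibitors (20 µM or 50 µM). Proteins isolated with Apaf-1-specific antibody and whole lysates analysed by western blot. n = 3.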
# SK-BR-3 [4] = assay: Inhibition of HSP70-mediated antiapoptotic activity in human SKBR3 cells assessed as induction of cell growth arrest after 72 hrs by propidium iodide staining-based flow cytometry
# [5] = target: Heat shock protein HSP 90-beta (Homo sapiens) (UniProt P08238); assay: Inhibition of HSP90-mediated antiapoptotic activity in human NCI-H526 cells assessed as increased association between caspase-9 and Apaf-1 at 20 uM after 1 hr by Western blot analysis
# [6] = target: Heat shock protein HSP 90-beta (Homo sapiens) (UniProt P08238); assay: Inhibition of HSP90-mediated antiapoptotic activity in human MCF7 cells assessed as induction of caspase-3 cleavage at 400 uM after 24 hrs by Western blot analysis; type: cell-based
# [7] = target: Heat shock protein HSP 90-beta (Homo sapiens) (UniProt P08238); assay: Inhibition of HSP90-mediated antiapoptotic activity in human NCI-H526 cells assessed as mitochondrial membrane depolarization at 10 uM after 72 hrs by JC-1 staining-based flow cytometry in presence of broad-spectrum caspase inhibitor Boc-D-FMK; type: cell-based
# Procedure, shortened: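 NCI-H526 cells pretreated for 3 h with Boc-D-FMK (100 µM), then exposed to 10 µM for 72 h. Flow cytometry after JC-1 staining for mitochondrial potential and after propidium iodide staining for DNA content. n = 3.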
# SK-BR-3 [8] = assay: Inhibition of HSP70-mediated antiapoptotic activity in human SKBR3 cells assessed as induction of caspase-3 cleavage after 24 hrs by Western blot analysis; type: cell-based
# Procedure, shortened: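 SKBr3 cells were treated for 24 h. Lysates were probed by western blot for caspase-3 and PARP cleavage. Apaf-1 complexes were pulled down with Apaf-1 antibody (with control IgG) and immunoblotted.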
# [9] = target: Heat shock protein HSP 90-beta (Homo sapiens) (UniProt P08238); assay: Inhibition of HSP90-mediated antiapoptotic activity in human NCI-H526 cells assessed as increase in caspase-3 activity at 10 uM after 24 hrs by Western blot analysis; type: cell-based
# [10] = target: Heat shock protein HSP 90-beta (Homo sapiens) (UniProt P08238); assay: Inhibition of HSP90-mediated antiapoptotic activity in human NCI-H187 cells assessed as mitochondrial membrane depolarization at 5 uM after 72 hrs by JC-1 staining-based flow cytometry; type: cell-based
# Procedure, shortened: (§2)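 SCLC cells treated for 72 h with graded doses. Mitochondrial membrane potential read by flow cytometry after JC-1 staining, with green-only emission indicating depolarization. Sub-G1 DNA content read after propidium iodide staining. CCCP used as positive control. n = 3 repeat experiments.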
# [11] = target: Heat shock protein HSP 90-beta (Homo sapiens) (UniProt P08238); assay: Inhibition of HSP90-mediated antiapoptotic activity in human NCI-H526 cells assessed as subG1 accumulation at 2.5 uM after 72 hrs by propidium iodide staining-based flow cytometry; type: cell-based; procedure, shortened: as §2
# [12] = target: Heat shock protein HSP 90-beta (Homo sapiens) (UniProt P08238); assay: Inhibition of HSP90-mediated antiapoptotic activity in human NCI-H526 cells assessed as induction of PARP cleavage at 10 uM after 72 hrs by fluorescence assay in presence of caspase-9 inhibitor Z-LEHD-FMK; type: cell-based
# [13] = target: Heat shock protein HSP 90-beta (Homo sapiens) (UniProt P08238); assay: Inhibition of HSP90-mediated antiapoptotic activity in human SKBR3 cells assessed as induction of PARP cleavage at 50 uM after 24 hrs by Western blot analysis; type: cell-based; conditions: SK-BR-3
# Procedure, shortened: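 SKBr3 cells at 60–70% confluence were exposed to drug or DMSO vehicle. Lysis was in 50 mM Tris pH 7.4, 150 mM NaCl, 1% NP-40, with protein measured by BCA. Lysates of 20–100 µg were run on SDS-PAGE, blotted to nitrocellulose, probed with primary antibodies and detected with a peroxidase-conjugated secondary (1:5,000). Loading was checked with β-actin or PI(3)K p85.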
# [14] = target: Heat shock protein HSP 90-beta (Homo sapiens) (UniProt P08238); assay: Inhibition of HSP90-mediated antiapoptotic activity in human NCI-H526 cells assessed as induction of Akt degradation at 50 uM after 24 hrs by Western blot analysis; type: cell-based
# [15] = target: Heat shock protein HSP 90-beta (Homo sapiens) (UniProt P08238); assay: Inhibition of HSP90-mediated antiapoptotic activity in human NCI-H526 cells assessed as disruption of protein-Apaf-1 complex at 50 uM after 24 hrs by Western blot analysis; type: cell-based; procedure, shortened: as §1
# [16] = target: Heat shock protein HSP 90-beta (Homo sapiens) (UniProt P08238); assay: Inhibition of HSP90-mediated antiapoptotic activity in human NCI-N417 cells assessed as mitochondrial membrane depolarization at 5 uM after 96 hrs by JC-1 staining-based flow cytometry; type: cell-based; conditions: NCI-H417
# Procedure, shortened: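 Mitochondrial membrane potential was measured by JC-1 staining and flow cytometry. Depolarization was scored as a shift to cells emitting only green fluorescence. The mitochondrial uncoupler CCCP served as positive control.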
# [17] = target: Heat shock protein HSP 90-beta (Homo sapiens) (UniProt P08238); assay: Inhibition of HSP90-mediated antiapoptotic activity in human NCI-H526 cells assessed as subG1 accumulation at 5 uM after 72 hrs by propidium iodide staining-based flow cytometry; type: cell-based; procedure, shortened: as §2
# [18] = target: Heat shock protein HSP 90-beta (Homo sapiens) (UniProt P08238); assay: Inhibition of HSP90-mediated antiapoptotic activity in human NCI-H69 cells assessed as increase in apoptotic cell population at 0.2 to 1 uM after 72 hrs by FACS analysis relative to control; type: cell-based
# [19] = target: Heat shock protein HSP 90-beta (Homo sapiens) (UniProt P08238); assay: Inhibition of HSP90-mediated antiapoptotic activity in human MCF7 cells assessed as induction of cell growth arrest at 50 uM after 24 hrs by propidium iodide staining-based flow cytometry
# [20] = target: Heat shock protein HSP 90-beta (Homo sapiens) (UniProt P08238); assay: Inhibition of HSP90-mediated antiapoptotic activity in human NCI-H526 cells assessed as increase in caspase-3 activity at 10 uM after 72 hrs by fluorescence assay in presence of caspase-9 inhibitor Z-LEHD-FMK; type: cell-based
# Procedure, shortened: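 NCI-H526 cells pretreated with Z-LEHD-FMK (100 µM), then exposed to 10 µM for 72 h. Caspase-3 activation read by Z-DEVD-R110 fluorescence. Caspase-3 and PARP cleavage read by western blot. n = 3.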
# [21] = target: Heat shock protein HSP 90-beta (Homo sapiens) (UniProt P08238); assay: Inhibition of HSP90-mediated antiapoptotic activity in human NCI-H526 cells assessed as induction of Akt degradation at 20 uM after 24 hrs by Western blot analysis; type: cell-based
# [22] = target: Heat shock protein HSP 90-beta (Homo sapiens) (UniProt P08238); assay: Inhibition of HSP90-mediated antiapoptotic activity in human MCF7 cells assessed as induction of cell growth arrest at 20 uM after 24 hrs by propidium iodide staining-based flow cytometry
# [23] = target: Heat shock protein HSP 90-beta (Homo sapiens) (UniProt P08238); assay: Inhibition of HSP90-mediated antiapoptotic activity in human SKBR3 cells assessed as induction of cell growth arrest at 100 uM after 24 hrs by propidium iodide staining-based flow cytometry; conditions: SK-BR-3
# [24] = target: Heat shock protein HSP 90-beta (Homo sapiens) (UniProt P08238); assay: Inhibition of HSP90-mediated antiapoptotic activity in human NCI-H187 cells assessed as subG1 accumulation at 5 uM after 72 hrs by propidium iodide staining-based flow cytometry; type: cell-based; procedure, shortened: as §2
# [25] = target: Heat shock protein HSP 90-beta (Homo sapiens) (UniProt P08238); assay: Inhibition of HSP90-mediated antiapoptotic activity in human MCF7 cells assessed as induction of cell growth arrest at 100 uM after 24 hrs by propidium iodide staining-based flow cytometry
# Sequence of Heat shock protein HSP 90-beta (Homo sapiens) (P08238 whole entry): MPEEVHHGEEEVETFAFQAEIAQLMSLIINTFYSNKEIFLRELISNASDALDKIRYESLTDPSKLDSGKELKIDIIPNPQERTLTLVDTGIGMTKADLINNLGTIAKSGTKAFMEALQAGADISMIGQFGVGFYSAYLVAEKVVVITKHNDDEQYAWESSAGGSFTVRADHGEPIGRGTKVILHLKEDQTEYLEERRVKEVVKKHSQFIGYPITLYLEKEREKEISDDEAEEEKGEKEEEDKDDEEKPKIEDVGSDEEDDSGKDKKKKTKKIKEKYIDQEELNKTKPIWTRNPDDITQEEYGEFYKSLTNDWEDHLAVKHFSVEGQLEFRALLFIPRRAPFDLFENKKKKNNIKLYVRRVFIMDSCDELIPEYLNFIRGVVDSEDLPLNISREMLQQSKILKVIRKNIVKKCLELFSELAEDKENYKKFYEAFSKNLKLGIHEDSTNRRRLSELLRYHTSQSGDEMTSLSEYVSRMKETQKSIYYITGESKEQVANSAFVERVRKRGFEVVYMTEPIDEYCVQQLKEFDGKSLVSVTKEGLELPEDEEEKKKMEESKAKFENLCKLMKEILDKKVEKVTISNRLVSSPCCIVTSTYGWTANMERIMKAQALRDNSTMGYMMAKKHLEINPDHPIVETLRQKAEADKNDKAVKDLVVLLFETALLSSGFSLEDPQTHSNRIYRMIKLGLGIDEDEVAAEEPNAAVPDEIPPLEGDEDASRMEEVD
smiles,measurement,setting,value
O=CN1CC/C(=C/c2ccc3c(c2)OCO3)C1=O,Activity,[1],inactive
same,Activity,[2],inactive
same,Activity,[3],inactive
same,inhibition,SK-BR-3 [4],Active
same,Activity,[5],inactive
same,Activity,[6],inactive
same,Activity,[7],inactive
same,inhibition,SK-BR-3 [8],Active
same,Activity,[9],inactive
same,Activity,[10],inactive
same,Activity,[11],inactive
same,Activity,[12],inactive
same,Activity,[13],inactive
same,Activity,[14],inactive
same,Activity,[15],inactive
same,Activity,[16],inactive
same,Activity,[17],inactive
same,Activity,[18],inactive
same,Activity,[19],inactive
same,Activity,[20],inactive
same,Activity,[21],inactive
same,Activity,[22],inactive
same,Activity,[23],Active
same,Activity,[24],inactive
same,Activity,[25],Active
